ChEMBL document CHEMBL1914423, “New imidazo[2,1-b]thiazole derivatives: synthesis, in vitro anticancer evaluation, and in silico studies” (Eur J Med Chem, 2011)

Columns and labels:
Type in all cases: functional
CCRF-CEM = assay: Anticancer activity against human CCRF-CEM cells after 48 hrs by SRB assay
In short: (§1)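 NCI five-dose screen. Cells in RPMI 1640 with 5% FBS and 2 mM L-glutamine, seeded at 5000–40,000 cells/well according to doubling time, then pre-incubated 24 h at 37 °C in 5% CO2. Drugs dissolved in DMSO, five concentrations by 10-fold or 1/2-log dilution. Cells fixed with TCA, SRB-stained, A515 read. IC50 solved from [(Ti−Tz)/(C−Tz)]×100 = 50.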

HL-60(TB) = assay: Anticancer activity against human HL-60(TB) cells after 48 hrs by SRB assay; conditions: HL-60, 48 h
In short: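 NCI-60 five-dose screen. Cells grown in RPMI 1640 with 5% FBS and 2 mM L-glutamine, seeded at 5000–40,000 cells/well, and held 24 h at 37 °C and 5% CO₂ before drug. DMSO stocks were diluted into five concentrations (10-fold or ½-log steps). Settled suspension cells were fixed with cold TCA, SRB-stained, and read at 515 nm. […] was taken where [(Ti−Tz)/(C−Tz)]×100 = 50.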

RPMI-8226 = assay: Anticancer activity against human RPMI8226 cells after 48 hrs by SRB assay; conditions: RPMI-8226, 48 h
HOP-62 = assay: Anticancer activity against human HOP62 cells after 48 hrs by SRB assay; conditions: HOP-62, 48 h; in short: as §1
NCI-H226 = assay: Anticancer activity against human NCI-H226 cells after 48 hrs by SRB assay; conditions: NCI-H226, 48 h
NCI-H23 = assay: Anticancer activity against human NCI-H23 cells after 48 hrs by SRB assay; conditions: NCI-H23, 48 h
NCI-H460 = assay: Anticancer activity against human NCI-H460 cells after 48 hrs by SRB assay; conditions: NCI-H460, 48 h
HCT-15 = assay: Anticancer activity against human HCT15 cells after 48 hrs by SRB assay; conditions: HCT-15, 48 h; in short: as §1
HT-29 = assay: Anticancer activity against human HT-29 cells after 48 hrs by SRB assay; conditions: HT-29, 48 h; in short: as §1
SW-620 = assay: Anticancer activity against human SW620 cells after 48 hrs by SRB assay; conditions: SW-620, 48 h
In short: (§2)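 NCI-60 five-dose mode: cells in RPMI 1640 with 5% FBS and 2 mM glutamine, plated at 5000–40,000 cells/well, and preincubated 24 h, with time-zero plates TCA-fixed. Drug given at five concentrations (10-fold or ½-log serial dilutions). Cold TCA fixation 60 min at 4 °C, SRB stain, Tris solubilization, A515. IC50 taken where [(Ti−Tz)/(C−Tz)]×100 = 50.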

SF-268 = assay: Anticancer activity against human SF268 cells after 48 hrs by SRB assay; conditions: SF-268, 48 h
SF-539 = assay: Anticancer activity against human SF539 cells after 48 hrs by SRB assay; conditions: SF-539, 48 h
SNB-19 = assay: Anticancer activity against human SNB19 cells after 48 hrs by SRB assay; conditions: SNB-19, 48 h
LOX IMVI = assay: Anticancer activity against human LOXIMVI cells after 48 hrs by SRB assay; in short: as §1
Malme-3M = assay: Anticancer activity against human MALME-3M cells after 48 hrs by SRB assay; in short: as §1
SK-MEL-28 = assay: Anticancer activity against human SK-MEL-28 cells after 48 hrs by SRB assay; conditions: SK-MEL-28, 48 h
SK-MEL-5 = assay: Anticancer activity against human SK-MEL-5 cells after 48 hrs by SRB assay; conditions: SK-MEL-5, 48 h
UACC-257 = assay: Anticancer activity against human UACC257 cells after 48 hrs by SRB assay; conditions: UACC-257, 48 h; in short: as §2
IGROV-1 = assay: Anticancer activity against human IGROV1 cells after 48 hrs by SRB assay; conditions: IGROV-1, 48 h; in short: as §1
OVCAR-4 = assay: Anticancer activity against human OVCAR4 cells after 48 hrs by SRB assay; conditions: OVCAR-4, 48 h
OVCAR-5 = assay: Anticancer activity against human OVCAR5 cells after 48 hrs by SRB assay; conditions: OVCAR-5, 48 h
OVCAR-8 = assay: Anticancer activity against human OVCAR8 cells after 48 hrs by SRB assay; conditions: OVCAR-8, 48 h
NCI/ADR-RES = assay: Anticancer activity against human NCI/ADR-RES cells after 48 hrs by SRB assay
CAKI-1 = assay: Anticancer activity against human Caki1 cells after 48 hrs by SRB assay; conditions: CAKI-1, 48 h; in short: as §1
SN12C = assay: Anticancer activity against human SN12C cells after 48 hrs by SRB assay
UO-31 = assay: Anticancer activity against human UO31 cells after 48 hrs by SRB assay; conditions: UO-31, 48 h; in short: as §2
[1] = read-out: LC50 (the source's name)

SMILES: COc1cccc(-c2nc3sccn3c2-c2ccnc(NCCNC(=O)Nc3cccc(C(F)(F)F)c3)n2)c1
- GI50 (CCRF-CEM): 8.43 µM
- TGI (CCRF-CEM): > 100 µM
- CC50 (CCRF-CEM; [1]): > 100 µM
- GI50 (HL-60(TB)): 2.92 µM
- LC50 (HL-60(TB)): > 100 µM
- TGI (HL-60(TB)): 7.43 µM
- GI50 (RPMI-8226): 1.92 µM
- LC50 (RPMI-8226): > 100 µM
- TGI (RPMI-8226): 5.11 µM
- GI50 (HOP-62): 6.71 µM
- LC50 (concentration killing 50% of starting cells) (HOP-62): > 100 µM
- TGI (HOP-62): 42.4 µM
- GI50 (NCI-H226): 4.58 µM
- LC50 (concentration killing 50% of tumour cells) (NCI-H226): > 100 µM
- TGI (NCI-H226): 68.6 µM
- GI50 (NCI-H23): 3.42 µM
- LC50 (50% lethal concentration) (NCI-H23): > 100 µM
- TGI (NCI-H23): 76.9 µM
- GI50 (NCI-H460): 2.94 µM
- LC50 (NCI-H460): > 100 µM
- TGI (NCI-H460): 14.4 µM
- GI50 (HCT-15): 3.05 µM
- TGI (HCT-15): 16.4 µM
- CC50 (HCT-15; [1]): > 100 µM
- GI50 (HT-29): 3.33 µM
- TGI (HT-29): 14 µM
- CC50 (HT-29; [1]): > 100 µM
- GI50 (SW-620): 4.47 µM
- TGI (SW-620): 91.5 µM
- CC50 (SW-620; [1]): > 100 µM
- GI50 (SF-268): 4.59 µM
- TGI (SF-268): 43.4 µM
- CC50 (SF-268; [1]): > 100 µM
- GI50 (SF-539): 3.83 µM
- TGI (SF-539): 17.1 µM
- CC50 (SF-539; [1]): 56.5 µM
- GI50 (SNB-19): 7.77 µM
- TGI (SNB-19): > 100 µM
- CC50 (SNB-19; [1]): > 100 µM
- GI50 (LOX IMVI): 4.11 µM
- TGI (LOX IMVI): > 100 µM
- CC50 (LOX IMVI; [1]): > 100 µM
- GI50 (Malme-3M): 3.86 µM
- TGI (Malme-3M): 26.8 µM
- CC50 (Malme-3M; [1]): > 100 µM
- GI50 (SK-MEL-28): 5.36 µM
- TGI (SK-MEL-28): 26.2 µM
- CC50 (SK-MEL-28; [1]): > 100 µM
- GI50 (SK-MEL-5): 4.27 µM
- TGI (SK-MEL-5): 15.9 µM
- CC50 (SK-MEL-5; [1]): 40.6 µM
- GI50 (UACC-257): 4.34 µM
- TGI (UACC-257): 16.5 µM
- CC50 (UACC-257; [1]): 65.9 µM
- GI50 (IGROV-1): 3.32 µM
- TGI (IGROV-1): 21.8 µM
- CC50 (IGROV-1; [1]): > 100 µM
- GI50 (OVCAR-4): 3.78 µM
- TGI (OVCAR-4): 34.1 µM
- CC50 (OVCAR-4; [1]): > 100 µM
- GI50 (OVCAR-5): 6.37 µM
- TGI (OVCAR-5): 52.2 µM
- CC50 (OVCAR-5; [1]): > 100 µM
- GI50 (OVCAR-8): 3.28 µM
- TGI (OVCAR-8): 9.79 µM
- CC50 (OVCAR-8; [1]): 66.2 µM
- GI50 (NCI/ADR-RES): 3.45 µM
- TGI (NCI/ADR-RES): > 100 µM
- CC50 (NCI/ADR-RES; [1]): > 100 µM
- GI50 (CAKI-1): 3.5 µM
- TGI (CAKI-1): 10.3 µM
- CC50 (CAKI-1; [1]): > 100 µM
- GI50 (SN12C): 4.03 µM
- TGI (SN12C): 26.5 µM
- CC50 (SN12C; [1]): > 100 µM
- GI50 (UO-31): 2.88 µM
- TGI (UO-31): 24.8 µM
- CC50 (UO-31; [1]): > 100 µM
